According to ChEMBL document CHEMBL1649362, “Cytotoxic triterpenoids from Maytenus retusa” (J Nat Prod, 2010):

Test system: HL-60
Experiment: Cytotoxicity against human HL60 cells at 30 uM after 48 hrs by MTT assay
Type: functional
Conditions: HL-60, 48 h
Summary of the method: (§1)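 HL60 cells (ATCC) grown in RPMI with 10% FBS and seeded at 10 000 cells/well. After 48 h exposure, MTT added (0.5 mg/mL final) for 3 h at 37 °C. Formazan dissolved in SDS-HCl (20% SDS, 0.02 M HCl) and read at 570 nm. IC50 obtained by nonlinear regression.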

| Compound | inhibition at 30 µM [%] |
| --- | --- |
| COC(=O)[C@@]1(C)C[C@@H]2[C@@](C)(CC[C@]3(C)C4CC(=O)c5c(cc(O)c(O)c5C=O)[C@]4(C)CC[C@@]23C)CC1=O (some centres not stated) [MACROCARPIN A] | 100 |
| COC(=O)[C@]1(C)CC[C@]2(C)CC[C@]3(C)C4=CC=C5C(=CC(=O)C(O)=C5C)[C@]4(C)CC[C@@]3(C)[C@@H]2C1 [PRISTIMERIN] | 100 |
| CC1=C(O)C(=O)C=C2C1=CC=C1[C@@]2(C)CC[C@@]2(C)[C@@H]3C[C@@H](C)C(=O)[C@@H](O)[C@]3(C)CC[C@]12C [TINGENIN B] | 88 |
| CC1=C(O)C(=O)C=C2C1=CC=C1[C@@]2(C)CC[C@@]2(C)[C@@H]3C[C@@H](C)C(=O)C[C@]3(C)CC[C@]12C [TINGENONE] | 96 |

Test system: MCF7
Experiment: Cytotoxicity against human MCF7 cells after 48 hrs by MTT assay
Type: functional, cell-based
Conditions: MCF7, 48 h
Summary of the method: (§2)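 MCF-7 cells (ATCC) maintained in DMEM with 10% FBS and plated at 10 000 cells/well. MTT (0.5 mg/mL final) then incubated 3 h at 37 °C. Formazan solubilized in 20% SDS/0.02 M HCl and absorbance read at 570 nm. IC50 from nonlinear regression.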

| Compound | IC50 [nM] |
| --- | --- |
| COC(=O)[C@@]1(C)C[C@@H]2[C@@](C)(CC[C@]3(C)C4CC(=O)c5c(cc(O)c(O)c5C=O)[C@]4(C)CC[C@@]23C)CC1=O (some centres not stated) [MACROCARPIN A] | > 30000 |
| COC(=O)[C@]1(C)CC[C@]2(C)CC[C@]3(C)C4=CC=C5C(=CC(=O)C(O)=C5C)[C@]4(C)CC[C@@]3(C)[C@@H]2C1 [PRISTIMERIN] | 400 |
| CC1=C(O)C(=O)C=C2C1=CC=C1[C@@]2(C)CC[C@@]2(C)[C@@H]3C[C@@H](C)C(=O)[C@@H](O)[C@]3(C)CC[C@]12C [TINGENIN B] | 4400 |
| CC1=C(O)C(=O)C=C2C1=CC=C1[C@@]2(C)CC[C@@]2(C)[C@@H]3C[C@@H](C)C(=O)C[C@]3(C)CC[C@]12C [TINGENONE] | 3000 |

Test system: HL-60
Experiment: Cytotoxicity against human HL60 cells at 1 uM after 48 hrs by MTT assay
Type: functional
Conditions: HL-60, 48 h
Summary of the method: as §1

| Compound | inhibition at 1 µM [%] |
| --- | --- |
| COC(=O)[C@@]1(C)C[C@@H]2[C@@](C)(CC[C@]3(C)C4CC(=O)c5c(cc(O)c(O)c5C=O)[C@]4(C)CC[C@@]23C)CC1=O (some centres not stated) [MACROCARPIN A] | 0 |
| COC(=O)[C@]1(C)CC[C@]2(C)CC[C@]3(C)C4=CC=C5C(=CC(=O)C(O)=C5C)[C@]4(C)CC[C@@]3(C)[C@@H]2C1 [PRISTIMERIN] | 96 |
| CC1=C(O)C(=O)C=C2C1=CC=C1[C@@]2(C)CC[C@@]2(C)[C@@H]3C[C@@H](C)C(=O)[C@@H](O)[C@]3(C)CC[C@]12C [TINGENIN B] | 55 |
| CC1=C(O)C(=O)C=C2C1=CC=C1[C@@]2(C)CC[C@@]2(C)[C@@H]3C[C@@H](C)C(=O)C[C@]3(C)CC[C@]12C [TINGENONE] | 46 |

Test system: MCF7
Experiment: Cytotoxicity against human MCF7 cells at 1 uM after 48 hrs by MTT assay
Type: functional
Conditions: MCF7, 48 h
Summary of the method: as §2

| Compound | inhibition at 1 µM [%] |
| --- | --- |
| COC(=O)[C@@]1(C)C[C@@H]2[C@@](C)(CC[C@]3(C)C4CC(=O)c5c(cc(O)c(O)c5C=O)[C@]4(C)CC[C@@]23C)CC1=O (some centres not stated) [MACROCARPIN A] | 14 |
| COC(=O)[C@]1(C)CC[C@]2(C)CC[C@]3(C)C4=CC=C5C(=CC(=O)C(O)=C5C)[C@]4(C)CC[C@@]3(C)[C@@H]2C1 [PRISTIMERIN] | 42 |
| CC1=C(O)C(=O)C=C2C1=CC=C1[C@@]2(C)CC[C@@]2(C)[C@@H]3C[C@@H](C)C(=O)[C@@H](O)[C@]3(C)CC[C@]12C [TINGENIN B] | 16 |
| CC1=C(O)C(=O)C=C2C1=CC=C1[C@@]2(C)CC[C@@]2(C)[C@@H]3C[C@@H](C)C(=O)C[C@]3(C)CC[C@]12C [TINGENONE] | 17 |

Test system: MCF7
Experiment: Cytotoxicity against human MCF7 cells at 30 uM after 48 hrs by MTT assay
Type: functional
Conditions: MCF7, 48 h
Summary of the method: as §2

| Compound | inhibition at 30 µM [%] |
| --- | --- |
| COC(=O)[C@@]1(C)C[C@@H]2[C@@](C)(CC[C@]3(C)C4CC(=O)c5c(cc(O)c(O)c5C=O)[C@]4(C)CC[C@@]23C)CC1=O (some centres not stated) [MACROCARPIN A] | 36 |
| COC(=O)[C@]1(C)CC[C@]2(C)CC[C@]3(C)C4=CC=C5C(=CC(=O)C(O)=C5C)[C@]4(C)CC[C@@]3(C)[C@@H]2C1 [PRISTIMERIN] | 100 |
| CC1=C(O)C(=O)C=C2C1=CC=C1[C@@]2(C)CC[C@@]2(C)[C@@H]3C[C@@H](C)C(=O)[C@@H](O)[C@]3(C)CC[C@]12C [TINGENIN B] | 100 |
| CC1=C(O)C(=O)C=C2C1=CC=C1[C@@]2(C)CC[C@@]2(C)[C@@H]3C[C@@H](C)C(=O)C[C@]3(C)CC[C@]12C [TINGENONE] | 100 |

Test system: MCF7
Experiment: Cytotoxicity against human MCF7 cells at 10 uM after 48 hrs by MTT assay
Type: functional
Conditions: MCF7, 48 h
Summary of the method: as §2

| Compound | inhibition at 10 µM [%] |
| --- | --- |
| COC(=O)[C@@]1(C)C[C@@H]2[C@@](C)(CC[C@]3(C)C4CC(=O)c5c(cc(O)c(O)c5C=O)[C@]4(C)CC[C@@]23C)CC1=O (some centres not stated) [MACROCARPIN A] | 25 |
| COC(=O)[C@]1(C)CC[C@]2(C)CC[C@]3(C)C4=CC=C5C(=CC(=O)C(O)=C5C)[C@]4(C)CC[C@@]3(C)[C@@H]2C1 [PRISTIMERIN] | 100 |
| CC1=C(O)C(=O)C=C2C1=CC=C1[C@@]2(C)CC[C@@]2(C)[C@@H]3C[C@@H](C)C(=O)[C@@H](O)[C@]3(C)CC[C@]12C [TINGENIN B] | 96 |
| CC1=C(O)C(=O)C=C2C1=CC=C1[C@@]2(C)CC[C@@]2(C)[C@@H]3C[C@@H](C)C(=O)C[C@]3(C)CC[C@]12C [TINGENONE] | 97 |

Test system: HL-60
Experiment: Cytotoxicity against human HL60 cells at 10 uM after 48 hrs by MTT assay
Type: functional
Conditions: HL-60, 48 h
Summary of the method: as §1

| Compound | inhibition at 10 µM [%] |
| --- | --- |
| COC(=O)[C@@]1(C)C[C@@H]2[C@@](C)(CC[C@]3(C)C4CC(=O)c5c(cc(O)c(O)c5C=O)[C@]4(C)CC[C@@]23C)CC1=O (some centres not stated) [MACROCARPIN A] | 100 |
| COC(=O)[C@]1(C)CC[C@]2(C)CC[C@]3(C)C4=CC=C5C(=CC(=O)C(O)=C5C)[C@]4(C)CC[C@@]3(C)[C@@H]2C1 [PRISTIMERIN] | 100 |
| CC1=C(O)C(=O)C=C2C1=CC=C1[C@@]2(C)CC[C@@]2(C)[C@@H]3C[C@@H](C)C(=O)[C@@H](O)[C@]3(C)CC[C@]12C [TINGENIN B] | 82 |
| CC1=C(O)C(=O)C=C2C1=CC=C1[C@@]2(C)CC[C@@]2(C)[C@@H]3C[C@@H](C)C(=O)C[C@]3(C)CC[C@]12C [TINGENONE] | 100 |

Test system: HL-60
Experiment: Cytotoxicity against human HL60 cells after 48 hrs by MTT assay
Type: functional, cell-based
Conditions: HL-60, 48 h
Summary of the method: as §1

| Compound | IC50 [nM] |
| --- | --- |
| COC(=O)[C@@]1(C)C[C@@H]2[C@@](C)(CC[C@]3(C)C4CC(=O)c5c(cc(O)c(O)c5C=O)[C@]4(C)CC[C@@]23C)CC1=O (some centres not stated) [MACROCARPIN A] | 1700 |
| COC(=O)[C@]1(C)CC[C@]2(C)CC[C@]3(C)C4=CC=C5C(=CC(=O)C(O)=C5C)[C@]4(C)CC[C@@]3(C)[C@@H]2C1 [PRISTIMERIN] | 200 |
| CC1=C(O)C(=O)C=C2C1=CC=C1[C@@]2(C)CC[C@@]2(C)[C@@H]3C[C@@H](C)C(=O)[C@@H](O)[C@]3(C)CC[C@]12C [TINGENIN B] | 700 |
| CC1=C(O)C(=O)C=C2C1=CC=C1[C@@]2(C)CC[C@@]2(C)[C@@H]3C[C@@H](C)C(=O)C[C@]3(C)CC[C@]12C [TINGENONE] | 500 |
